Experimental data published in PMC9773939 (ACS Omega, 2022).
Like-named read-outs stand apart in the source and are kept apart here. Marks after values point to notes of the source that are not given here.

Experiments:
[1] = test system: Salmonella typhimurium TA 98 strain; assay: Mutagenicity Ames test; assay type: cell-based
[2] = test system: promastigotes of L. braziliensis; assay: In vitro growth inhibition of L. braziliensis promastigotes; assay type: cell-based, Leishmania (V) braziliensis (MHOM/BR/75/M2903); details: for IC50: read-out: promastigote, IC50 L. braziliensis; for inhibition at 25 µM: read-out: promastigote, PGI (percentage growth inhibition) L. braziliensis
[3] = test system: amastigotes of L. braziliensis; assay: Ex vivo antiamastigote activity of L. braziliensis; assay type: cell-based, L. braziliensis (MHOM/BZ/82/M2903); details: for S.I.Leishmania (selectivity index): CC50 (peritoneal macrophage) / IC50 (amastigotes of L. braziliensis); for IC50: Leishmania braziliensis, 48 h, read-out: amastigote, IC50 L. braziliensis
Summary of the method: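 L. braziliensis MHOM/BZ/82/M2903 amastigotes were taken from footpad lesions of infected BALB/c mice. Macrophages were removed by brief centrifugation (3000 rpm, 2–3 min). Amastigotes were kept at 37 °C, pH 5.5, in supplemented M199 with 10% FCS. At 2 × 10^6/mL they were exposed to 1.0–50.0 μM test compound (controls 1% DMSO). At 48 h parasites were counted in a Neubauer chamber against untreated controls. S.I. = peritoneal macrophage CC50 / amastigote IC50.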

peritoneal macrophages = assay: Cytotoxicity on primary peritoneal macrophages; assay type: cell-based, mouse; details: read-out: peritoneal macrophage, CC50; 48 h, MTT
Summary of the method: (§1)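 Peritoneal or J774.1A macrophages were grown in DMEM with 10% heat-inactivated FBS, L-glutamine and penicillin/streptomycin. Cells were seeded at 5 × 10^4 cells/well for 24 h at 37 °C, 5% CO2, then given test compound at 10–100 μM (from 25,000 μM DMSO stock) for 48 h. MTT (0.4 mg/mL, 4 h, 37 °C) was dissolved in DMSO and read at 570 nm. Cytotoxicity was expressed relative to negative controls. At least three experiments.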

T. cruzi epimastigotes = assay: Nitrite concentration by Griess test, T. cruzi epimastigote culture; assay type: cell-based; details: 5 days, 25, 50 and 100 μM
Summary of the method: (§2)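 L. infantum promastigote or T. cruzi epimastigote cultures (5 × 10^6 parasites/well) were incubated 5 days with test compound at 25, 50 and 100 μM, with untreated wells as controls. Supernatants were mixed with 1% sulfanilamide in 50% acetic acid, then after 15 min with 1% N-naphthylethylenediamine in 50% acetic acid, and read at 540 nm. Nitrite (μM) was taken from a sodium nitrite standard curve (detection limit 1.56 μM). Run in triplicate.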

[4] = test system: L. infantum promastigotes; assay: Nitrite concentration by Griess test, L. infantum promastigote culture; assay type: cell-based; details: 5 days, 25, 50 and 100 μM
Summary of the method: as §2

[5] = test system: epimastigotes of T. cruzi; assay: In vitro anti-T. cruzi evaluation on epimastigotes; assay type: cell-based, T. cruzi (CL Brener clone); details: for IC50 / inhibition at 25 µM: Trypanosoma cruzi; for IC50: 120 h, read-out: epimastigote, IC50 T. cruzi; for S.I.T.cruzi (selectivity index), column epimastigote, IC50 (μM) T. cruzi (S.I.T.cruzi): CC50 (J774.1A) / IC50 of epimastigotes (T. cruzi); for inhibition at 25 µM: read-out: epimastigote, PGI (percentage growth inhibition) T. cruzi, determined at 25 μM
Summary of the method: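 Turbidity (A595) was read at day 0 and day 5. PGI was calculated relative to untreated controls, with single-point PGI at 25 μM. IC50 is the concentration […]. At least three experiments.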

[6] = test system: promastigotes of L. infantum; assay: In vitro growth inhibition of L. infantum promastigotes; assay type: cell-based, Leishmania infantum (MHOM MA67I7MAP263); details: for IC50 / inhibition at 25 µM: Leishmania infantum; for IC50 / promastigote, IC50 L. infantum: 72 h; for IC50: read-out: promastigote, IC50 L. infantum; for inhibition at 25 µM: read-out: promastigote, PGI (percentage growth inhibition) L. infantum; for promastigote, IC50 L. infantum: promastigotes, MTT
Summary of the method: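 L. infantum MHOM MA67I7MAP263 promastigotes at 2 × 10^6 parasites/mL were exposed to 0.5–25 μM test compound for 72 h at 25 °C. Dilutions came from a 3000 μM DMSO stock, with final DMSO ≤1%. MTT (0.4 mg/mL) was added for 4 h at 37 °C, formazan was dissolved in DMSO and read at 570 nm. Inhibition was calculated against untreated controls. At least three experiments, mean ± SD.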

[7] = Cytotoxicity on primary peritoneal macrophages; assay type: cell-based, mouse; details: mouse, primary peritoneal macrophages, peritoneal macrophage, CC50, 48 h, MTT
Summary of the method: as §1

[8] = Solubility, qualitative remarks; assay type: physicochemical; details: qualitative remark
J774.1A macrophages [9] = assay: Cytotoxicity on J774.1A macrophages; assay type: cell-based; details: read-out: J774.1A macrophage, CC50; 48 h, MTT
Summary of the method: as §1

J774.1A macrophages [10] = details: read-out: J774.1A macrophage, CC50; cited from earlier work
[11] = test system: epimastigotes of T. cruzi; assay: Antifolate activity: IC50 on T. cruzi epimastigotes with and without folic acid; assay type: cell-based; details: presence vs absence of D,L-folic acid
Summary of the method: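 T. cruzi epimastigotes were treated with test compound with or without D,L-folic acid, following the epimastigote turbidimetric viability protocol (120 h, 25 °C, A595). IC50 was determined in each condition and compared.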

[12] = test system: epimastigotes of T. cruzi; details: cited from earlier work
[13] = test system: promastigotes of L. infantum; assay: Effect of metal cations on IC50 on L. infantum promastigotes; assay type: cell-based; details: Leishmania parasites, metal cation at 1 μM
Summary of the method: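 L. infantum promastigotes were treated with test compound alone or with a metal cation (Fe3+, Cu2+ or Zn2+) at 1 μM, following the promastigote MTT viability protocol. IC50 was determined with and without the cation and compared.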

[14] = Cytotoxicity on J774.1A macrophages; assay type: cell-based; details: mouse, J774.1A macrophages, J774.1A macrophage, CC50, 48 h, MTT
Summary of the method: as §1

[15] = test system: promastigotes of L. infantum; assay type: cell-based; details: presence vs absence of D,L-folic acid
Summary of the method: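 L. infantum promastigotes were treated with test compound with or without D,L-folic acid, following the promastigote MTT viability protocol (72 h, 25 °C, formazan read at 570 nm). IC50 was determined in each condition and compared.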

[16] = Oxidative decomposition followed by NMR; assay type: physicochemical; details: 2 weeks of incubation with H2O2

| SMILES | IC50 [3] | S.I.Leishmania (selectivity index) [3] | IC50 ([2]; Leishmania braziliensis) | IC50 [5] | IC50 [6] | S.I.T.cruzi (selectivity index), column epimastigote, IC50 (μM) T. cruzi (S.I.T.cruzi) [5] | CC50 at 48 h [7] | other results |
| --- | --- | --- | --- | --- | --- | --- | --- | --- |
| Nc1ccc([N+](=O)[O-])cc1N [NPD, 4-nitro-o-phenylenediamine, reference compound] |  |  |  |  |  |  |  | revertants number ([1]; dose 20.0 μg/plate): 394.0 ± 10 |
| CNC[C@H](O)[C@@H](O)[C@H](O)[C@H](O)CO.[O]=[Sb](=[O])[OH] [glucantime, reference compound] |  | 11.3 |  |  |  |  |  | IC50 ([2]; promastigotes): 32 ± 1.78 µM; CC50 (peritoneal macrophages): 138 ± 10.1 µM |
| O=c1[nH]c(-c2ccc(Cl)cc2)nc2ccccc12 [2-(4-chlorophenyl)quinazolin-4(3H)-one, reference compound] |  |  |  |  |  |  |  | nitrite ion production (Griess test) (T. cruzi epimastigotes): No production was detected; nitrite ion production (Griess test) [4]: No production was detected |
| N/N=c1\[nH]c(-c2cccc(Br)c2)nc2ccccc12 [3g, (Z)-1-(2-(3-bromophenyl)quinazolin-4(3H)-ylidene)hydrazine] |  |  | > 25 µM | > 25 µM | 21.1 ± 1.21 µM |  |  | inhibition at 25 µM ([2]; Leishmania braziliensis): 27.3% |
| CC1CS(=O)(=O)CCN1/N=C/c1ccc([N+](=O)[O-])o1 (stereo not drawn) [nifurtimox] |  |  |  |  |  |  |  | CC50 (J774.1A macrophages [10]): 280 ± 4 µM; change of IC50 on addition of folic acid (FA) [11]: not affected; S.I.T.cruzi (selectivity index) ([12]; CC50 (J774.1A) / IC50 of epimastigotes (T. cruzi)): 36 ^c; IC50 ([12]; read-out: epimastigote, IC50 T. cruzi, anti-Chagasic reference): 7.7 ± 0.5 µM |
| NNc1nc(-c2ccccc2)nc2ccccc12 [3a, (Z)-1-(2-phenylquinazolin-4(3H)-ylidene)hydrazine] | 8.26 ± 0.45 µM | 7.4 | 4.53 ± 0.23 µM | > 25 µM | 12.7 ± 0.74 µM | <3.6 |  | CC50 (peritoneal macrophages): 61 ± 2.34 µM; CC50 (J774.1A macrophages [9]): 90.2 ± 4.32 µM |
| N/N=c1\[nH]c(-c2ccco2)nc2ccccc12 [3k] |  |  | > 25 µM | > 25 µM | 14 ± 0.91 µM |  |  | inhibition at 25 µM ([2]; Leishmania braziliensis): 46.6%; inhibition at 25 µM [5]: 8.56% |
| COc1cccc(-c2nc3ccccc3/c(=N/N)[nH]2)c1 [3h, (Z)-1-(2-(3-Methoxyphenyl)quinazolin-4(3H)-ylidene)hydrazine] |  |  | 12.2 ± 0.76 µM | > 25 µM | > 25 µM |  |  | inhibition at 25 µM [5]: 10.1%; inhibition at 25 µM [6]: 47.2%; promastigote, IC50 L. infantum [6]: inactive |
| COc1ccccc1-c1nc2ccccc2/c(=N/N)[nH]1 [3i, (Z)-1-(2-(2-Methoxyphenyl)quinazolin-4(3H)-ylidene)hydrazine] |  |  | > 25 µM | > 25 µM | > 25 µM |  |  | inhibition at 25 µM ([2]; Leishmania braziliensis): 49.2%; promastigote, IC50 L. braziliensis ([2]; promastigotes): did not show activity; inhibition at 25 µM [5]: 11.9%; inhibition at 25 µM [6]: 28.3%; promastigote, IC50 L. infantum [6]: did not show activity; solubility [8]: poor solubilities |

Continued, in another order:

| IC50 [3] | SMILES | S.I.Leishmania (selectivity index) [3] | IC50 ([2]; Leishmania braziliensis) | IC50 [5] | IC50 [6] | S.I.T.cruzi (selectivity index), column epimastigote, IC50 (μM) T. cruzi (S.I.T.cruzi) [5] | CC50 at 48 h [7] | other results |
| --- | --- | --- | --- | --- | --- | --- | --- | --- |
| 8.43 ± 0.51 µM | NNc1nc(-c2cccc(Cl)c2)nc2ccccc12 [3f, (Z)-1-(2-(3-chlorophenyl)quinazolin-4(3H)-ylidene)hydrazine] |  | 5.63 ± 0.36 µM | > 25 µM | 4.55 ± 0.29 µM | no active | > 100 µM | solubility in culture [8]: appreciable solubility; CC50 (J774.1A macrophages [9]): > 120 µM |
| 14 ± 0.89 µM | Cc1ccc(-c2nc3ccccc3/c(=N/N)[nH]2)cc1 [3e, (Z)-1-(2-(4-Methylphenyl)quinazolin-4(3H)-ylidene)hydrazine] | 6.1 | 10.1 ± 0.48 µM | 18 ± 1.11 µM | 1.2 ± 0.08 µM | 6.4 | 84.8 ± 3.67 µM | change of IC50 in the presence of Cu2+ [13]: increase in IC50 values; CC50 at 48 h [14]: 115 ± 5.43 µM; change of IC50 on addition of folic acid (FA) [11]: Increasing IC50 values by about twofold |
| 7.41 ± 0.39 µM | NNc1nc(-c2ccc(F)cc2)nc2ccccc12 [3b, (Z)-1-(2-(4-fluorophenyl)quinazolin-4(3H)-ylidene)hydrazine] |  | 3.85 ± 0.17 µM | 17.9 ± 1.21 µM | 5.01 ± 0.31 µM | >6.7 | > 100 µM | solubility in culture [8]: appreciable solubility |
| 21.2 ± 1.13 µM | CCCCCCCCCCCCCCCCOP(=O)([O-])OCC[N+](C)(C)C [miltefosine, reference compound] | 3.2 | 8.78 ± 0.41 µM |  | 10.6 ± 0.46 µM |  | 67.8 ± 3.11 µM | CC50 at 48 h [14]: 72.3 ± 3.45 µM; change of IC50 on addition of folic acid (FA) [15]: not affected |
| 12.7 ± 0.78 µM | NNc1nc(-c2ccc(Br)cc2)nc2ccccc12 [3d, (Z)-1-(2-(4-bromophenyl)quinazolin-4(3H)-ylidene)hydrazine] | 6.2 | 6.2 ± 0.38 µM | 14.3 ± 0.87 µM | 2.13 ± 0.12 µM | 5.5 |  | CC50 (peritoneal macrophages): 78 ± 3.89 µM; CC50 (J774.1A macrophages [9]): 78.6 ± 3.99 µM; change of IC50 on addition of folic acid (FA) [11]: Increasing IC50 values by about twofold |
| 8.96 ± 0.53 µM | NNc1nc(-c2ccc(Cl)cc2)nc2ccccc12 [3c, (Z)-1-(2-(4-chlorophenyl)quinazolin-4(3H)-ylidene)hydrazine] |  | 5.12 ± 0.32 µM | 11.5 ± 0.49 µM | 1.56 ± 0.09 µM | 9.1 | 89.9 ± 3.77 µM | nitrite ion production (Griess test) (T. cruzi epimastigotes): appreciable amount of nitrite ion in sub-micromolar ranges; change of IC50 in the presence of Cu2+ [13]: increase in IC50 values; nitrite ion production (Griess test) [4]: appreciable amount of nitrite ion in sub-micromolar ranges; revertants number ([1]; dose 27.9 μg/plate): 8.0 ± 2.0; revertants number ([1]; dose 37.2 μg/plate): 4.5 ± 2.0; revertants number ([1]; dose 55.8 μg/plate): 5.0 ± 0.5; revertants number ([1]; dose 111.7 μg/plate): 8.0 ± 1.0; revertants number ([1]; dose 335.0 μg/plate): 9.5 ± 0.5; solubility in culture [8]: appreciable solubility; CC50 at 48 h [14]: 105 ± 5.66 µM; change of IC50 on addition of folic acid (FA) [11]: Increasing IC50 values by about twofold; change of IC50 on addition of folic acid (FA) [15]: modest increase in IC50; decomposition under oxidative conditions [16]: decomposed in at least three additional products |
